According to ChEMBL document CHEMBL1148185, “New cyanocyclines from a cyanide-treated broth of Streptomyces lusitanus” (1993):
In brackets after ≈: the same amount, converted by molar mass. Activity calls are given as the source filed them. The rule behind the calls is not given here.

Key:
Type in all cases: functional
[1] = tested on: Bacillus subtilis; test: Antibacterial activity against Bacillus subtilis ATCC 6633 after 16 to 20 hrs
Procedure, shortened: (§1)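 Broth microdilution MIC. Bacteria grown in brain heart infusion (BHI) broth at 37° for 24 h, then subcultured into fresh BHI for 8 h. Cultures diluted in 0.9% NaCl to McFarland 0.5 (ca. 10^8 cfu/ml), then diluted 20-fold in BHI. Two-fold antibiotic dilution series; 50 μl drug plus 50 μl culture per well. Incubated at 37° for 16–20 h.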

[2] = tested on: Escherichia coli; test: Antibacterial activity against Escherichia coli ATCC 10536 after 16 to 20 hrs; procedure, shortened: as §1
[3] = tested on: Enterococcus faecalis; test: Antibacterial activity against Streptococcus faecalis ATCC 29212 after 16 to 20 hrs; procedure, shortened: as §1
[4] = tested on: Proteus vulgaris; test: Antibacterial activity against Proteus vulgaris after 16 to 20 hrs; procedure, shortened: as §1
[5] = tested on: Micrococcus luteus; test: Antibacterial activity against Micrococcus luteus ATCC 4698 after 16 to 20 hrs; procedure, shortened: as §1
[6] = tested on: Klebsiella pneumoniae; test: Antibacterial activity against Klebsiella pneumoniae A-''AD'' after 16 to 20 hrs; procedure, shortened: as §1
[7] = tested on: Serratia marcescens; test: Antibacterial activity against Serratia marcescens ATCC 13880 after 16 to 20 hrs; procedure, shortened: as §1

COc1c(C)c(O)c2c(c1O)[C@@H](CO)N1[C@H]3[C@@H]4[C@@H](C[C@H]([C@H]1O)N4C)[C@@H]1OCCN1[C@@H]23
Activity [1]: Active | Activity [2]: Active | Activity [3]: Active | Activity [4]: Active | Activity [5]: Active | Activity [6]: Active | Activity [7]: Active

COC1=C(C)C(=O)C2=C(C1=O)[C@@H](CO)N1[C@H]3[C@H]4N[C@H](C[C@H]4[C@@H]4OCCN4[C@@H]23)[C@@H]1O
Activity [1]: Active | Activity [2]: Active | Activity [3]: Active | Activity [4]: Active | Activity [5]: Active | Activity [6]: Active | Activity [7]: Active

COC1=C(C)C(=O)C2=C(C1=O)[C@@H](CO)N1[C@H]3[C@H]4[C@@H](C[C@H]([C@H]1C#N)N4C)[C@@H]1OCCN1[C@@H]23 [CYANOCYCLINE A]
MIC [1]: 0.031 µg/mL (≈ 0.0727 µM) | MIC [2]: 0.125 µg/mL (≈ 0.293 µM) | MIC [3]: 0.25 µg/mL (≈ 0.586 µM) | MIC [4]: 0.25 µg/mL (≈ 0.586 µM) | MIC [5]: 0.031 µg/mL (≈ 0.0727 µM) | MIC [6]: 0.125 µg/mL (≈ 0.293 µM) | MIC [7]: 0.5 µg/mL (≈ 1.17 µM)

COC1=C(C)C(=O)C2=C(C1=O)[C@@H](CO)N1[C@H]3[C@H]4N[C@H](C[C@H]4[C@@H]4OCCN4[C@@H]23)[C@H]1C#N [CYANOCYCLINE B]
MIC [1]: 0.016 µg/mL (≈ 0.0388 µM) | MIC [2]: 0.25 µg/mL (≈ 0.606 µM) | MIC [3]: 0.25 µg/mL (≈ 0.606 µM) | MIC [4]: 1 µg/mL (≈ 2.42 µM) | MIC [5]: 0.063 µg/mL (≈ 0.153 µM) | MIC [6]: 0.031 µg/mL (≈ 0.0752 µM) | MIC [7]: 0.5 µg/mL (≈ 1.21 µM)

COc1c(C)c(OC)c2c(c1OC)[C@@H](CO)N1[C@H]3[C@@H]4[C@@H](C[C@H]([C@H]1C#N)N4C)[C@@H]1OCCN1[C@@H]23
Activity [1]: inactive | Activity [2]: inactive | Activity [3]: inactive | Activity [4]: inactive | Activity [5]: inactive | Activity [6]: inactive | Activity [7]: inactive

COc1c(C)c(O)c2c(c1O)[C@@H](CO)N1[C@H]3[C@@H]4[C@@H](C[C@H]([C@H]1C#N)N4C)[C@@H]1OCCN1[C@@H]23
Activity [1]: Active | Activity [2]: Active | Activity [3]: Active | Activity [4]: Active | Activity [5]: Active | Activity [6]: Active | Activity [7]: Active

COC1=C(C)C(=O)C2=C(C1=O)[C@@H](CO)N1[C@H]3[C@@H]4[C@@H](C[C@H]([C@H]1C#N)N4C)[C@H](C#N)N(CCO)[C@@H]23 [CYANOCYCLINE D]
MIC [1]: 0.061 µg/mL (≈ 0.135 µM) | MIC [2]: 0.5 µg/mL (≈ 1.1 µM) | MIC [3]: 0.25 µg/mL (≈ 0.551 µM) | MIC [4]: 0.5 µg/mL (≈ 1.1 µM) | MIC [5]: 0.125 µg/mL (≈ 0.276 µM) | MIC [6]: 0.125 µg/mL (≈ 0.276 µM) | MIC [7]: 0.25 µg/mL (≈ 0.551 µM)
